Experimental data from paper PMC4633019 (Journal of natural products, 2015).
≈ marks a conversion by molar mass, not a printed value. Where a SMILES comes first, the peptide text is derived from it. [ ]: non-standard residue; d: D form. The star is where a group is joined. Sta = CC(C)C[C@H](N)[C@@H](O)CC(=O)O; Isovaleryl = CC(C)CC(=O)*

What was measured:
HepG2 cells = assay: Mammalian cell viability assay; assay type: cell-based, human; conditions: up to highest tested concentrations
In short: (§1)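 Viability was read with Cell TiterGlo reagent, used according to the manufacturer's instructions, in 1536-well format with a plate-imager read-out. The same procedure was applied to human RBCs.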

HEK293 cells = assay: Mammalian cell viability assay; assay type: cell-based, human; conditions: up to highest tested concentrations
In short: as §1

[1] = system: Plasmodium falciparum (cp250, Dd2, HB3, 7G8, GB4 lines); assay: SYBR Green DNA-staining parasite viability assay; assay type: cell-based
In short: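 Infected RBCs (0.3% parasitemia, 2.5% hematocrit final) in culture medium received pin-transferred test compound. Incubated 72 h at 37 °C in humidified 5% CO2. Lysis buffer was then added (20 mM Tris-HCl, 10 mM EDTA, 0.16% saponin, 1.6% Triton-X, 10× SYBR Green I), followed by overnight incubation at 22–24 °C in the dark. Fluorescence was read at 485/535 nm. Controls: artemisinin and mefloquine as positive, DMSO as negative.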

Jurkat cells = conditions: cited from earlier work
[2] = system: P. falciparum plasmepsins (aspartyl protease activity of Pf extracts); assay: Plasmepsin protease assay with P. falciparum extract and FRET peptide substrate; assay type: biochemical, Plasmodium falciparum; conditions: freshly prepared P. falciparum extracts

Compound	toxicity to HepG2 cells (in words) (HepG2 cells)	toxicity to HEK293 cells (in words) (HEK293 cells)	EC50 (cytotoxicity) (Jurkat cells)	other results
COCC(=O)N[C@@H](C(=O)N1NCCC[C@H]1C(=O)N[C@@H](Cc1ccccc1)[C@@H](O)[C@H](C)C(=O)N[C@@H]1CCN(C(N)=O)C1=O)[C@H](O)C(C)C [25-epi-actinoramide A]	no toxicity	no toxicity	–	–
COCC(=O)N[C@@H](C(=O)N1NCCC[C@H]1C(=O)N[C@@H](Cc1ccccc1)[C@@H](O)[C@H](C)C(=O)NC1CNC(=O)NC1=O)[C@H](O)C(C)C (stereo partly drawn) [Actinoramide F, actinoramide F]	–	–	–	antimalarial activity (in words) [1]: no antimalarial activity
COCC(=O)N[C@@H](C(=O)N1NCCC[C@H]1C(=O)N[C@@H](Cc1ccccc1)[C@@H](O)[C@H](C)C(=O)N[C@H]1CCN(C(N)=O)C1=O)[C@H](O)C(C)C [actinoramide A]	no toxicity	no toxicity	≈ 60 μg/mL	–
COCC(=O)N[C@@H](C(=O)N1N=CCC[C@H]1C(=O)N[C@@H](Cc1ccccc1)[C@@H](O)[C@H](C)C(=O)N[C@H]1CCN(C(N)=O)C1=O)[C@H](O)C(C)C [actinoramide D]	–	–	–	decrease in potency (vs actinoramide A) ([1]; depending on the parasite strain): 6–20 fold
COCC(=O)N[C@@H](C(=O)N1NCCC[C@H]1C(=O)N[C@@H](Cc1ccccc1)[C@@H](O)[C@H](C)C(=O)N[C@H]1CCC(=O)NC1=O)[C@H](O)C(C)C [padanamide B, reference compound]	–	–	~20 µg/mL (≈ 30.9 µM)	–
CC(C)CC(=O)N[C@H](C(=O)N[C@H](C(=O)N[C@@H](CC(C)C)[C@@H](O)CC(=O)N[C@@H](C)C(=O)N[C@@H](CC(C)C)[C@@H](O)CC(=O)O)C(C)C)C(C)C [pepstatin] (Isovaleryl-VV[Sta]A[Sta]-OH)	–	–	–	inhibition of aspartyl protease (plasmepsin) activity (in words) [2]: potently inhibited
